Active and inactive are the calls of the source. The calls are words filed in the database; no cut-off is given here.
Tests used:
Rattus norvegicus [1] = organism: Rattus norvegicus; assay: Inhibition of rat brain mitochondrial MAO at 0.8 mmol/L by kynuramine fluorimetric assay
A549 = assay: Cytotoxicity against human A549 cells by SRB assay; format: functional, cell-based
Summary of the method: (§1)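 Growth inhibition of human lung A-549 and prostate PC-3 cancer cell lines, read out by sulforhodamine B dye staining; IC50 taken as the concentration giving 50% inhibition.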

[2] = Inhibition of rat brain mitochondrial MAO by kynuramine fluorimetric assay
Saccharomyces cerevisiae [3] = assay: Inhibition of chitin synthase-mediated chitin synthesis in yeast at 250 uM by high throughput assay
Summary of the method: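 Yeast Saccharomyces cerevisiae cell extracts used as chitin synthase source in a modified non-radioactive chitin synthase assay; compounds screened at a single fixed level.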

Rattus norvegicus [4] = organism: Rattus norvegicus; assay: Inhibition of rat brain mitochondrial MAO at 0.08 mmol/L by kynuramine fluorimetric assay
Rattus norvegicus [5] = organism: Rattus norvegicus; assay: Inhibition of rat brain mitochondrial MAO at 0.008 mmol/L by kynuramine fluorimetric assay
Rattus norvegicus [6] = organism: Rattus norvegicus; assay: Inhibition of rat brain mitochondrial MAO at 0.01 mmol/L by kynuramine fluorimetric assay
Rattus norvegicus [7] = organism: Rattus norvegicus; assay: Inhibition of rat brain mitochondrial MAO at 0.1 mmol/L by kynuramine fluorimetric assay
Rattus norvegicus [8] = organism: Rattus norvegicus; assay: Inhibition of rat brain mitochondrial MAO at 1 mmol/L by kynuramine fluorimetric assay
Saccharomyces cerevisiae [9] = assay: Inhibition of chitin synthase-mediated chitin synthesis in yeast by high throughput assay
Summary of the method: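 Enzyme source is Saccharomyces cerevisiae cell extract, run in a modified non-radioactive chitin synthase assay; five serial dilutions per compound tested to follow concentration dependence.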

PC-3 = assay: Cytotoxicity against human PC3 cells by SRB assay; format: functional, cell-based; summary of the method: as §1

SMILES | IC50 [2] [µM] | inhibition (Saccharomyces cerevisiae [3]) | inhibition (Rattus norvegicus [6]) [%] | inhibition (Rattus norvegicus [7]) [%] | inhibition (Rattus norvegicus [8]) [%] | also measured
CCCCC(CCCC)N1N=C(c2ccc(Cl)cc2)OCC1=O | 420 | Active | – | – | – | inhibition (Rattus norvegicus [1]): 58.8%; IC50 (A549): 24.8 µM; inhibition (Rattus norvegicus [4]): 28.2%; inhibition (Rattus norvegicus [5]): 11.2%
CCCCC(CCCC)N1N=C(c2ccc(CC)cc2)OCC1=O | – | Active | – | – | – | –
N#CCCN1N=C(c2ccccc2)OCC1=O | – | – | – | – | – | Activity (Saccharomyces cerevisiae [3]): Active
CCCCC(CCCC)NNC(=O)c1cccnc1OCC | – | – | 0 | 6.09 | 21.7 | –
CCCCC(CCCC)N1N=C(c2cc(C)cc(C)c2)OCC1=O | – | Active | – | – | – | –
CCCCC(CCCC)N1N=C(c2cccnc2OCC)OCC1=O | – | 98% | – | – | – | inhibition (Saccharomyces cerevisiae [9]): Dose-dependent effect
CCCCC(CCCC)NNC(=O)c1ccc(Cl)cc1Cl | – | – | 9.33 | 3.52 | 10.5 | –
C[C@@H]([C@H](N)C(=O)N[C@H](C(=O)O)[C@H]1O[C@@H](n2ccc(=O)[nH]c2=O)[C@H](O)[C@@H]1O)[C@H](O)c1ccc(O)cn1 | – | – | – | – | – | inhibition (Saccharomyces cerevisiae [9]): Dose-dependent effect
CCc1ccc(C(=O)NNCCC#N)cc1 | 240 | – | 2.8 | 37 | 71.2 | –
CCCCC(CCCC)NNC(=O)c1ccc2ccccc2c1 | – | – | 0 | 8.47 | 33.1 | –
CCCCC(CCCC)NNC(=O)c1ccc(Cl)cc1 | 2610 | – | 7.52 | 2.71 | 28.6 | –
CCc1ccc(C2=NN(CCC#N)C(=O)CO2)cc1 | 430 | Active | – | – | – | inhibition (Rattus norvegicus [1]): 59.7%; IC50 (PC-3): > 100 µM; IC50 (A549): > 100 µM; inhibition (Rattus norvegicus [4]): 25.5%; inhibition (Rattus norvegicus [5]): 9.73%
O=C(NC(=O)c1c(F)cccc1F)Nc1ccc(Cl)cc1 | – | inactive | – | – | – | –
CCCCOC(=O)CCN1N=C(c2cccc(C)c2)OCC1=O | – | 95% | – | – | – | inhibition (Saccharomyces cerevisiae [9]): Dose-dependent effect
CCCCC(CCCC)N1N=C(c2ccc(Cl)cc2Cl)OCC1=O | – | Active | – | – | – | –
CCCCC(CCCC)NNC(=O)c1cc(OC)c(OC)c(OC)c1 | 2300 | – | 4.67 | 8.16 | 35.5 | –
CCCCC(CCCC)NNC(=O)c1ccccc1Cl | – | – | 6.4 | 5.13 | 14.2 | –
CCCCC(CCCC)N1N=C(c2ccc3ccccc3c2)OCC1=O | 600 | Active | – | – | – | inhibition (Rattus norvegicus [1]): 54.6%; IC50 (PC-3): 42.5 µM; IC50 (A549): > 100 µM; inhibition (Rattus norvegicus [4]): 20.3%; inhibition (Rattus norvegicus [5]): 12.8%
CCCCC(CCCC)N1N=C(c2cc(OC)c(OC)c(OC)c2)OCC1=O | 410 | Active | – | – | – | inhibition (Rattus norvegicus [1]): 61.4%; IC50 (PC-3): 14.4 µM; IC50 (A549): 9.91 µM; inhibition (Rattus norvegicus [4]): 23.5%; inhibition (Rattus norvegicus [5]): 14%
CCCCC(CCCC)NNC(=O)c1ccc2c(c1)OCO2 | – | – | 0 | 13.8 | 62.8 | –
CCCCC(CCCC)N1N=C(c2ccc3c(c2)OCO3)OCC1=O | – | Active | – | – | – | –

— ChEMBL document CHEMBL1137735, “Novel 4H-1,3,4-oxadiazin-5(6H)-ones with hydrophobic and long alkyl chains: design, synthesis, and bioactive diversity on inhibition of monoamine oxidase, chitin biosynthesis and tumor cell” (Eur J Med Chem, 2009)
